Experiment [1] deals with Escherichia coli. Put plainly: Antibacterial activity against Escherichia coli ATCC 25922 assessed as reduction in microbial growth by two fold microdilution method. The class given is functional. (In general: Dilution methods test growth across graded concentrations, often in twofold steps.)
For experiment [2], the system named is Staphylococcus aureus. Put plainly: Antibacterial activity against Staphylococcus aureus ATCC 29213 assessed as reduction in microbial growth by two fold microdilution method. The class given is functional.
For experiment [3], the system named is Acinetobacter baumannii. Briefly: Antibacterial activity against Acinetobacter baumannii assessed as reduction in microbial growth by two fold microdilution method. It counts as functional.
In experiment [4] the test system is Escherichia coli. Briefly: Antibacterial activity against Escherichia coli assessed as reduction in microbial growth by two fold microdilution method. The class given is functional.
Experiment [5] concerns Staphylococcus aureus. Briefly: Antibacterial activity against methicillin-resistant Staphylococcus aureus assessed as reduction in bacterial growth at 50 to 300 ug/ml measured after 14 passages. The class given is functional, organism-based. The note with it: dose 50-300 µg/ml.
The subject of experiment [6] is Staphylococcus aureus. Put plainly: Antibacterial activity against Staphylococcus aureus assessed as reduction in microbial growth by two fold microdilution method. It counts as functional. In outline: (§1)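 MIC determined by the standard two-fold broth micro-dilution assay, with norfloxacin and ciprofloxacin as reference agents.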
Experiment [7] has as its system Staphylococcus aureus. Put plainly: Antibacterial activity against Staphylococcus aureus ATCC 25923 assessed as reduction in microbial growth by two fold microdilution method. It counts as functional.
Experiment [8] deals with Staphylococcus aureus. Briefly: Antibacterial activity against methicillin-resistant Staphylococcus aureus assessed as reduction in microbial growth by two fold microdilution method. The class given is functional. The procedure, abridged: as §1
Experiment [9] has as its system Enterococcus faecalis. Briefly: Antibacterial activity against Enterococcus faecalis assessed as reduction in microbial growth by two fold microdilution method. The class given is functional.
In experiment [10] the test system is Pseudomonas aeruginosa. Briefly: Antibacterial activity against Pseudomonas aeruginosa assessed as reduction in microbial growth by two fold microdilution method. It counts as functional.
For experiment [11], the system named is Pseudomonas aeruginosa. Briefly: Antibacterial activity against Pseudomonas aeruginosa ATCC 27853 assessed as reduction in microbial growth by two fold microdilution method. It counts as functional.
For experiment [12], the system named is Klebsiella pneumoniae. Briefly: Antibacterial activity against Klebsiella pneumonia assessed as reduction in microbial growth by two fold microdilution method. The class given is functional.
Experiment [13] relates to Staphylococcus aureus. Put plainly: Potency index, ratio of norfloxacin MIC to test compound MIC for antibacterial activity against methicillin-resistant Staphylococcus aureus assessed as reduction in microbial growth by two fold microdilution method. It counts as functional.

Each structure is given as a SMILES string. Active and inactive are the calls of the source. The rule behind the calls is not given here.

By MIC is commonly meant the lowest concentration found to suppress growth. For `CO/N=C(\CN1CCN(c2cc3c(cc2F)c(=O)c(C(=O)O)cn3C2CC2)CC1)c1nccs1`, the minimal inhibitory concentration (MIC) in [1] is 256 µg/mL; in experiment [2] it was 0.25 µg/mL; in experiment [3], 1 µg/mL; in [4], 0.25 µg/mL; in [6], 0.25 µg/mL; in [7], 0.25 µg/mL. The MIC worked out at 0.25 µg/mL in experiment [8]; 0.25 µg/mL in experiment [9]; 0.25 µg/mL in experiment [10]; 2 µg/mL in [11]; 256 µg/mL in [12]. The outcome in [5] was inactive.

Turning to `CCn1cc(C(=O)O)c(=O)c2cc(F)c(N3CCN(C/C(=N\OCc4ccccc4)c4nccs4)CC3)cc21`, the minimum inhibitory concentration (MIC) in [1] was found to be 64 µg/mL; in [2], 256 µg/mL; in [3], 1 µg/mL; in [4], 0.5 µg/mL; in experiment [6], 4 µg/mL; in [7] it was 0.25 µg/mL. Moreover, the MIC in [8] worked out at 0.25 µg/mL; in experiment [9], 0.25 µg/mL; in [10] it was 0.5 µg/mL; in experiment [11], 1 µg/mL; in [12] it was 128 µg/mL. In addition, the Ratio in experiment [13] is 64.

In the case of `CCO/N=C(\CN1CCN(c2cc3c(cc2F)c(=O)c(C(=O)O)cn3CC)CC1)c1nccs1`, the MIC in [1] was determined as 256 µg/mL; in experiment [2] it was 4 µg/mL; in experiment [3], 2 µg/mL; in experiment [4], 0.25 µg/mL; in [6] it was 8 µg/mL; in experiment [7], 0.5 µg/mL. In addition, the MIC in experiment [8] was 0.25 µg/mL; in experiment [9] it was 16 µg/mL; in experiment [10], 0.25 µg/mL; in experiment [11], 8 µg/mL; in experiment [12], 256 µg/mL. Moreover, in [13], the Ratio was found to be 64.

As to `CCO/N=C(\CN1CCN(c2cc3c(cc2F)c(=O)c(C(=O)O)cn3C2CC2)CC1)c1nccs1`, the MIC stood at 32 µg/mL in experiment [1]; 4 µg/mL in experiment [2]; 1 µg/mL in experiment [3]; 2 µg/mL in [4]; 0.25 µg/mL in experiment [6]; 0.5 µg/mL in [7]. Moreover, the MIC in experiment [8], in [9], in [10], in [11] and in experiment [12] was 0.25 µg/mL in each case.

Take `C=CCO/N=C(\CN1CCN(c2c(F)cc3c(=O)c(C(=O)O)cn(C4CC4)c3c2Cl)CC1)c1nccs1`: the MIC in [1] turned out to be 0.5 µg/mL; in experiment [2] it was 0.5 µg/mL; in experiment [3], 0.25 µg/mL; in [4], 0.25 µg/mL; in [6], 0.25 µg/mL; in experiment [7], 0.25 µg/mL. Moreover, the MIC in [8] stood at 0.25 µg/mL; in experiment [9], 0.25 µg/mL; in [10], 0.25 µg/mL; in [11] it was 0.25 µg/mL; in [12], 256 µg/mL.

As to `O=C(O)c1cn(C2CC2)c2cc(N3CCN(C/C(=N\OCc4ccccc4)c4nccs4)CC3)c(F)cc2c1=O`, the MIC in [1] was 256 µg/mL; in experiment [2], 0.5 µg/mL; in experiment [3], 8 µg/mL; in [4] it was 0.25 µg/mL; in experiment [6] it was 0.25 µg/mL; in [7], 1 µg/mL. Also, the MIC was found to be 0.25 µg/mL in experiment [8]; 2 µg/mL in [9]; 0.25 µg/mL in experiment [10]; 1 µg/mL in experiment [11]; 256 µg/mL in experiment [12].

In the case of `CCO/N=C(\CN1CCN(c2c(F)cc3c(=O)c(C(=O)O)cn(C4CC4)c3c2Cl)CC1)c1nccs1`, the MIC came out at 256 µg/mL in experiment [1]; 0.25 µg/mL in experiment [2]; 0.25 µg/mL in experiment [3]; 0.25 µg/mL in experiment [4]; 0.25 µg/mL in experiment [6]; 0.5 µg/mL in [7]. The MIC was 0.25 µg/mL in experiment [8]; 0.25 µg/mL in experiment [9]; 0.25 µg/mL in [10]; 0.25 µg/mL in [11]; 256 µg/mL in experiment [12]. Besides, the result in experiment [5] was inactive.

Take `CCn1cc(C(=O)O)c(=O)c2cc(F)c(N3CCN(C/C(=N\OCC(=O)OC)c4nccs4)CC3)cc21`: the MIC in experiment [1] is 0.25 µg/mL; in experiment [2] it was 2 µg/mL; in experiment [3], 1 µg/mL; in [4] it was 32 µg/mL; in experiment [6], 4 µg/mL; in experiment [7], 0.25 µg/mL. For the same compound, the minimal inhibitory concentration (MIC) in experiment [8] turned out to be 0.25 µg/mL; in [9] it was 0.25 µg/mL; in experiment [10] it was 0.25 µg/mL; in experiment [11] it was 0.25 µg/mL; in experiment [12], 256 µg/mL. In addition, the Ratio in experiment [13] is given as 64.

As for `CC(C)(C)O/N=C(\CN1CCN(c2c(F)cc3c(=O)c(C(=O)O)cn(C4CC4)c3c2Cl)CC1)c1nccs1`, the MIC in [1] came to 0.25 µg/mL; in experiment [2], 0.25 µg/mL; in experiment [3] it was 0.25 µg/mL; in experiment [4] it was 4 µg/mL; in [6] it was 0.25 µg/mL; in experiment [7], 0.5 µg/mL. Besides, the MIC in [8] worked out at 0.25 µg/mL; in experiment [9] it was 0.25 µg/mL; in experiment [10], 0.25 µg/mL; in experiment [11], 0.25 µg/mL; in experiment [12], 256 µg/mL. In addition, the result in experiment [5] was inactive.

In the case of `COC(=O)CO/N=C(\CN1CCN(c2c(F)cc3c(=O)c(C(=O)O)cn(C4CC4)c3c2Cl)CC1)c1nccs1`, the minimum inhibitory concentration (MIC) turned out to be 0.5 µg/mL in [1]; 0.25 µg/mL in experiment [2]; 4 µg/mL in experiment [3]; 4 µg/mL in experiment [4]; 0.25 µg/mL in experiment [6]; 0.25 µg/mL in experiment [7]. Besides, the MIC in [8] is 0.25 µg/mL; in [9], 0.25 µg/mL; in experiment [10], 0.25 µg/mL; in [11], 0.25 µg/mL; in [12], 256 µg/mL.

Take `CC(C)(C)O/N=C(\CN1CCN(c2cc3c(cc2F)c(=O)c(C(=O)O)cn3C2CC2)CC1)c1nccs1`: the MIC was 1 µg/mL in experiment [1]; 4 µg/mL in experiment [2]; 4 µg/mL in experiment [3]; 128 µg/mL in experiment [4]; 4 µg/mL in [6]; 1 µg/mL in experiment [7]. Also, the MIC in experiment [8] was 4 µg/mL; in experiment [9], 2 µg/mL; in [10] it was 0.25 µg/mL; in experiment [11], 0.25 µg/mL; in experiment [12], 64 µg/mL.

As for `CCn1cc(C(=O)O)c(=O)c2cc(F)c(N3CCNCC3)cc21` [NORFLOXACIN], the minimum inhibitory concentration (MIC) in [1] amounted to 16 µg/mL; in experiment [2], 2 µg/mL; in [3], 2 µg/mL; in experiment [4], 16 µg/mL; in experiment [6], 4 µg/mL; in experiment [7], 2 µg/mL. Further, the MIC in experiment [8] came to 16 µg/mL; in experiment [9], 4 µg/mL; in [10] it was 2 µg/mL; in experiment [11] it was 8 µg/mL; in experiment [12], 4 µg/mL.

Regarding `O=C(CN1CCN(c2cc3c(cc2F)c(=O)c(C(=O)O)cn3C2CC2)CC1)c1nccs1`, the MIC in experiment [1] worked out at 4 µg/mL; in experiment [2], 2 µg/mL; in experiment [3], 2 µg/mL; in experiment [4], 4 µg/mL; in experiment [6], 1 µg/mL; in experiment [7] it was 4 µg/mL. Besides, the MIC in experiment [8] amounted to 16 µg/mL; in experiment [9], 8 µg/mL; in [10] it was 1 µg/mL; in experiment [11], 1 µg/mL; in [12], 16 µg/mL.

Turning to `C=CCO/N=C(\CN1CCN(c2cc3c(cc2F)c(=O)c(C(=O)O)cn3C2CC2)CC1)c1nccs1`, the MIC in experiment [1] was found to be 0.5 µg/mL; in [2] it was 32 µg/mL; in experiment [3], 0.25 µg/mL; in [4], 1 µg/mL; in [6], 0.25 µg/mL; in experiment [7] it was 0.25 µg/mL. Moreover, the minimum inhibitory concentration (MIC) in [8], in experiment [9], in experiment [10], in experiment [11] and in experiment [12] was 0.25 µg/mL each time.

`CCn1cc(C(=O)O)c(=O)c2cc(F)c(N3CCN(C/C(=N\OC(C)(C)C)c4nccs4)CC3)cc21`: the MIC in experiment [1] is 1 µg/mL; in [2] it was 16 µg/mL; in experiment [3], 16 µg/mL; in experiment [4], 1 µg/mL; in experiment [6], 0.25 µg/mL; in experiment [7] it was 1 µg/mL. The MIC was found to be 0.25 µg/mL in [8]; 0.25 µg/mL in experiment [9]; 2 µg/mL in experiment [10]; 1 µg/mL in [11]; 1 µg/mL in [12]. For the same compound, the Ratio in [13] is given as 64.

Regarding `CO/N=C(\CN1CCN(c2c(F)cc3c(=O)c(C(=O)O)cn(C4CC4)c3c2Cl)CC1)c1nccs1`, the MIC was determined as 0.25 µg/mL in [1]; 0.25 µg/mL in experiment [2]; 0.25 µg/mL in experiment [3]; 0.25 µg/mL in [4]; 0.25 µg/mL in experiment [6]; 0.5 µg/mL in experiment [7]. Also, the MIC in experiment [8] is 0.25 µg/mL; in experiment [9], 0.25 µg/mL; in [10] it was 1 µg/mL; in experiment [11], 0.25 µg/mL; in experiment [12], 0.25 µg/mL. The outcome in [5] was inactive.

`O=C(O)c1cn(C2CC2)c2c(Cl)c(N3CCN(C/C(=N\OCc4ccccc4)c4nccs4)CC3)c(F)cc2c1=O`: the minimum inhibitory concentration (MIC) in experiment [1] was found to be 0.25 µg/mL; in experiment [2], 2 µg/mL; in experiment [3], 0.25 µg/mL; in experiment [4] it was 0.25 µg/mL; in experiment [6], 2 µg/mL; in [7], 1 µg/mL. In addition, the MIC in experiment [8] is 0.25 µg/mL; in [9] it was 0.25 µg/mL; in experiment [10], 1 µg/mL; in experiment [11], 0.25 µg/mL; in experiment [12] it was 0.25 µg/mL.

Source of the values: ChEMBL document CHEMBL4813987, “Membrane active 7-thiazoxime quinolones as novel DNA binding agents to decrease the genes expression and exert potent anti-methicillin-resistant Staphylococcus aureus activity” (Eur J Med Chem, 2021).
